Measurements from different studies.
Lines come from different studies, so protocols differ. ≈ marks a conversion by molar mass, not a printed value.
Organism: Streptococcus pneumoniae
Effect on: microbial growth

CNC(=O)Oc1c2c(c(O)c3cc(CN4CCC4)ccc13)C(=O)C1=C(O)[C@]3(O)C(=O)C(C(N)=O)=C(O)[C@@H](N(C)C)[C@@H]3C[C@@H]1C2  MIC (broth dilution; ATCC49619): 0.5 µg/mL (≈ 0.824 µM)
COc1ccc2cc1Oc1cc(ccc1OC)CCC(N[C@@H]1CCCc3ccccc31)CCCC2 (some centres unmarked)  MIC (broth dilution): > 100 µg/mL
CN[C@H](CC(C)C)C(=O)N[C@H]1C(=O)N[C@@H](CC(N)=O)C(=O)N[C@H]2C(=O)N[C@H]3C(=O)N[C@H](C(=O)N[C@H](C(=O)O)c4cc(O)cc(O)c4-c4cc3ccc4O)[C@H](O)c3ccc(c(Cl)c3)Oc3cc2cc(c3O[C@@H]2O[C@H](CO)[C@@H](O)[C@H](O)[C@H]2O[C@H]2C[C@](C)(N)[C@H](O)[C@H](C)O2)Oc2ccc(cc2Cl)[C@H]1O  MIC: 0.12 µg/mL (≈ 0.0828 µM)
CCCCCCCCCCCCCCCC(=O)NS(=O)(=O)Oc1ccc(CCNC(=O)OC(C)(C)C)cc1  MIC (broth dilution; R6): 50 µg/mL (≈ 90.1 µM)
CCCCCCCCCCCCCCCCCc1cc(O)cc(O)c1  IC50: > 200 µM
CN[C@@H]1[C@H](O)[C@H](NC)[C@H]2O[C@@]3(O)C(=O)C[C@@H](C)O[C@H]3O[C@@H]2[C@H]1O  MIC (broth dilution; DAW27): 25 µg/mL (≈ 75.2 µM)
C[C@H]1COCCN1c1nc(NCc2cccnc2C(F)(F)F)c2cccnc2n1  MIC (broth dilution): 32 to 64 µg/mL (≈ 79.1 to 158 µM)
CC(C)CCCCCCCCCCCCCCCc1cc(O)cc(O)c1  IC50: 70 µM
